Measured values from ChEMBL document CHEMBL4680103, “In Vitro and in Vivo Anti-Trypanosoma cruzi Activity of New Arylamine Mannich Base-Type Derivatives” (J Med Chem, 2016).
The source made the active and inactive calls. The rule behind the calls is not given here.

Key:
Trypanosoma cruzi [1] = experiment: Antitrypanosomal activity against Trypanosoma cruzi Arequipa epimastigote forms incubated for 72 hrs by hemocytometry; assay type: functional, organism-based
Outline: (§1)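 Epimastigotes grown in MTL medium with 10% inactivated FBS at 28 °C. Compounds were dissolved in DMSO (0.01% v/v) and added at 0.1–100 µM for 72 h. Parasites were counted in a Neubauer chamber. IC50 (50% growth inhibition) was derived by linear regression of Kc values. Values are averages of four determinations.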

Trypanosoma cruzi [2] = experiment: Antitrypanosomal activity against Trypanosoma cruzi Arequipa amastigote forms infected in African green monkey Vero cells incubated for 72 hrs by Giemsa staining based micrscopy; assay type: functional, organism-based
Outline: (§2)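 Vero cells (RPMI, 10% inactivated FBS, 37 °C, 5% CO2) were seeded at 1×10^4/well on coverslips and cultured 2 days. They were infected 24 h with metacyclic forms at 10:1. After washing off free parasites, drugs were added at 0.1–100 µM for 72 h. Slides were methanol-fixed and Giemsa-stained; amastigotes were counted in 200 host cells versus untreated. IC50 was calculated.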

Trypanosoma cruzi [3] = experiment: Antitrypanosomal activity against Trypanosoma cruzi Arequipa trypomastigote froms infected in mouse blood incubated for 24 hrs by Neubauer chamber based assay; assay type: functional, organism-based
Outline: (§3)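 Mouse blood taken at peak parasitemia (day 7) was diluted with uninfected blood to 4×10^6 trypomastigotes/mL, then 1:2 in RPMI 1640. Drugs from DMSO stocks were added at 1, 10, 25, 50 and 100 µM and incubated 24 h at 4–8 °C. Parasites were counted in a Neubauer chamber in triplicate. IC50 was calculated versus control.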

Trypanosoma cruzi [4] = experiment: Antitrypanosomal activity against Trypanosoma cruzi Tulahuen epimastigote forms incubated for 72 hrs by hemocytometry; assay type: functional, organism-based; outline: as §1
Trypanosoma cruzi [5] = experiment: Antitrypanosomal activity against Trypanosoma cruzi Tulahuen amastigote forms infected in African green monkey Vero cells incubated for 72 hrs by Giemsa staining based micrscopy; assay type: functional, organism-based; outline: as §2
Trypanosoma cruzi [6] = experiment: Antitrypanosomal activity against Trypanosoma cruzi Tulahuen trypomastigote froms infected in mouse blood incubated for 24 hrs by Neubauer chamber based assay; assay type: functional, organism-based; outline: as §3
Trypanosoma cruzi [7] = experiment: Antitrypanosomal activity against Trypanosoma cruzi SN3 epimastigote forms incubated for 72 hrs by hemocytometry; assay type: functional, organism-based; settings: SN3, 72 h; outline: as §1
Trypanosoma cruzi [8] = experiment: Antitrypanosomal activity against Trypanosoma cruzi SN3 amastigote forms infected in African green monkey Vero cells incubated for 72 hrs by Giemsa staining based micrscopy; assay type: functional, organism-based; outline: as §2
Trypanosoma cruzi [9] = experiment: Antitrypanosomal activity against Trypanosoma cruzi SN3 trypomastigote froms infected in mouse blood incubated for 24 hrs by Neubauer chamber based assay; assay type: functional, organism-based; outline: as §3
Vero = experiment: Cytotoxicity in African green monkey Vero cells incubated for 72 hrs; assay type: cell-based; settings: Chlorocebus sabaeus
Trypanosoma cruzi [10] = experiment: Antitrypanosomal activity against Trypanosoma cruzi infected in African green monkey Vero cells assessed as reduction in number of trypomastigotes measured up to 10 days by Giemsa staining based hemocytometry; assay type: functional; settings: time day <=10
Outline: (§4)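 Vero cells infected with metacyclic forms (10:1) were exposed to one concentration per compound immediately after infection for 12 h at 37 °C, 5% CO2. After washing, cultures were kept 10 days with fresh medium every 48 h. Every 48 h, % infected cells and amastigotes per infected cell (200 Giemsa-stained cells) and medium trypomastigotes (Neubauer) were scored. Means of three experiments.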

Trypanosoma cruzi [11] = experiment: Antitrypanosomal activity against Trypanosoma cruzi infected in African green monkey Vero cells assessed as reduction in number of amastigotes per infected cell measured up to 10 days by Giemsa staining based hemocytometry; assay type: functional; settings: time day <=10; outline: as §4
Trypanosoma cruzi [12] = experiment: Antitrypanosomal activity against Trypanosoma cruzi infected in African green monkey Vero cells assessed as reduction in infection rate measured up to 10 days by Giemsa staining based hemocytometry; assay type: functional; settings: time day <=10; outline: as §4
Trypanosoma cruzi [13] = experiment: Antitrypanosomal activity against Trypanosoma cruzi Arequipa trypomastigotes infected in BALB/c mouse assessed as reduction in parasitemia measured during acute phase (days 0 to 40 post infection) at 50 to 100 mg/kg, po dosed on alternating days (7 to 15 days post infection); assay type: functional, organism-based; settings: dose 50-100 mg/kg
Outline: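 Female BALB/c mice (8–10 weeks, 25–30 g; groups of six) were infected i.p. with 5×10^5 Arequipa blood trypomastigotes. Dosing was oral, 50 or 100 mg/kg/day, on 5 alternating days (days 7–15 pi), alongside untreated and reference-drug groups. Parasitemia was counted in 5 µL mandibular-vein blood by Neubauer chamber through day 40 pi. Data are means ± SD of six mice.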

Trypanosoma cruzi [14] = experiment: Antitrypanosomal activity against Trypanosoma cruzi Arequipa trypomastigotes infected in BALB/c mouse assessed as reduction in mouse mortality measured during acute phase (days 0 to 40 post infection) at 50 to 100 mg/kg, po dosed on alternating days (7 to 15 days post infection); assay type: functional, organism-based; settings: dose 50-100 mg/kg
Trypanosoma cruzi [15] = experiment: Antitrypanosomal activity against Trypanosoma cruzi Arequipa trypomastigotes infected in BALB/c mouse assessed as reduction in splenomegaly by measuring weight percent of spleens […] at 100 mg/kg, po dosed on alternating days (7 to 15 days post infection) by PCR analysis (reference value: 1.603%); assay type: functional

Row | Compound | IC50 (Trypanosoma cruzi [1]) [µM] | IC50 (Trypanosoma cruzi [2]) [µM] | IC50 (Trypanosoma cruzi [3]) [µM] | IC50 (Trypanosoma cruzi [4]) [µM] | IC50 (Trypanosoma cruzi [5]) [µM] | IC50 (Trypanosoma cruzi [6]) [µM] | IC50 (Trypanosoma cruzi [7]) [µM] | IC50 (Trypanosoma cruzi [8]) [µM] | IC50 (Trypanosoma cruzi [9]) [µM] | IC50 (Vero) [µM] | inhibition (INH) (Trypanosoma cruzi [10]) [%] | inhibition (INH) (Trypanosoma cruzi [11]) [%] | inhibition (INH) (Trypanosoma cruzi [12]) [%] | Activity (Trypanosoma cruzi [13]) | Activity (Trypanosoma cruzi [14]) | Spleen weight percent (Trypanosoma cruzi [15]) [%]
1 | O=C(CCN1CCN(c2ccc(C(F)(F)F)cc2)CC1)c1ccc2c(c1)OCO2 | 50.6 | 27.9 | 21.8 | 21.8 | 17.6 | 23.7 | 17.8 | 13 | 14.2 | 48.7 | – | – | – | – | – | –
2 | O=C(CCN1CCN(c2ccc(F)cc2)CC1)c1ccc2c(c1)OCO2 | 97 | 22.4 | 34.6 | 200 | 22.3 | 56.3 | 17.6 | 14.8 | 63.4 | 323 | – | – | – | – | – | –
3 | O=C(CCN1CCN(c2ccc(Cl)cc2)CC1)c1csc2ccccc12 | 30.6 | 25.3 | 31.4 | 42.3 | 10.1 | 12.8 | 23.6 | 26.3 | 43.2 | 157 | – | – | – | – | – | –
4 | O=C(CCN1CCN(Cc2cccc(F)c2)CC1)c1csc2ccccc12 | 86.7 | 22.6 | 39.5 | 28.9 | 20 | 27.3 | 53.9 | 32 | 86.3 | 70.8 | – | – | – | – | – | –
5 | O=C(CCN1CCN(c2ccc([N+](=O)[O-])cc2)CC1)c1csc2ccc(F)cc12 | 36.6 | 19.8 | 43.3 | 48.1 | 8.8 | 52.4 | 39.4 | 16.3 | 4.1 | 554 | – | – | – | – | – | –
6 | O=C(Cn1ccnc1[N+](=O)[O-])NCc1ccccc1 [BENZNIDAZOLE] | – | 23.7 | 12.6 | – | 21.7 | 12.8 | – | – | 6.2 | – | 20 | 30 | 22 | Active | Active | 0.837
7 | O=C(CCN1CCN(c2ccc(F)cc2)CC1)c1ccc2ccccc2c1 | 49 | 23.9 | 24.6 | 27.6 | 20.3 | 25.5 | 24.1 | 12.4 | 10.7 | 103 | – | – | – | – | – | –

Now from value to compound, other results behind:

Row | IC50 (Trypanosoma cruzi [1]) [µM] | IC50 (Trypanosoma cruzi [2]) [µM] | IC50 (Trypanosoma cruzi [3]) [µM] | IC50 (Trypanosoma cruzi [4]) [µM] | IC50 (Trypanosoma cruzi [5]) [µM] | IC50 (Trypanosoma cruzi [6]) [µM] | IC50 (Trypanosoma cruzi [7]) [µM] | IC50 (Trypanosoma cruzi [8]) [µM] | IC50 (Trypanosoma cruzi [9]) [µM] | Compound | IC50 (Vero) [µM] | inhibition (INH) (Trypanosoma cruzi [10]) [%] | inhibition (INH) (Trypanosoma cruzi [11]) [%] | inhibition (INH) (Trypanosoma cruzi [12]) [%] | Activity (Trypanosoma cruzi [13]) | Activity (Trypanosoma cruzi [14]) | Spleen weight percent (Trypanosoma cruzi [15]) [%]
8 | 28.5 | 13.2 | 9.6 | 9.6 | 14.8 | 21.8 | 30.1 | 17.6 | 19.6 | O=C(CCN1CCN(c2ccc(Cl)cc2)CC1)c1csc2ccc(F)cc12 | 246 | – | – | – | – | – | –
9 | 1.4 | 1.2 | 0.58 | 15.6 | 11.6 | 0.08 | 18.8 | 11.4 | 50.9 | O=C(CCN1CCN(c2ccc([N+](=O)[O-])cc2)CC1)c1ccc2c(c1)OCO2 | 276 | – | – | – | – | – | –
10 | 3.4 | 5.4 | 3.9 | 6.9 | 8.6 | 6.9 | 27.7 | 20.3 | 26.4 | O=C(CCN1CCN(c2ccc([N+](=O)[O-])cc2)CC1)c1ccc2ccccc2c1 | 74.3 | – | – | – | – | – | –
11 | 2.5 | 0.8 | 0.7 | 4.7 | 2 | 2.3 | 21.2 | 24.2 | 37.5 | COc1cc(Cl)ccc1N1CCN(CCC(=O)c2cc(C)sc2C)CC1 | 138 | – | – | – | – | – | –
12 | 14.1 | 10 | 46.9 | 28 | 7.7 | 22.3 | 24.1 | 16.3 | 21.8 | O=C(CCN1CCN(c2ccc(Cl)cc2)CC1)c1ccsc1 | 65.8 | – | – | – | – | – | –
13 | 2.5 | 1.7 | 46.3 | 69.1 | 11.2 | 29.3 | 12.6 | 6.2 | 16.8 | O=C(CCN1CCN(c2ccc(Cl)cc2)CC1)c1ccc2c(c1)OCO2 | 0.3 | – | – | – | – | – | –
14 | 1.23 | 2.6 | 8.3 | 4.2 | 20.5 | 6.6 | 15.3 | 8.3 | 36.5 | O=C(CCN1CCN(c2ccc(C(F)(F)F)cc2)CC1)c1ccc2ccccc2c1 | 30.1 | – | – | – | – | – | –
15 | 29.7 | 31.7 | 43.3 | 30.1 | 21.7 | 32.3 | 42.5 | 18.7 | 20.8 | O=C(CCN1CCN(Cc2ccccc2)CC1)c1csc2ccccc12 | 130 | – | – | – | – | – | –
16 | 21.9 | 19.3 | 32.3 | 48.2 | 8.1 | 6.6 | 40.6 | 21.4 | 43.2 | O=C(CCN1CCN(c2ccc(C(F)(F)F)cc2)CC1)c1csc2ccccc12 | 237 | – | – | – | – | – | –
